Test results taken from ChEMBL document CHEMBL1143924, “Discovery of 2-amino-6-carboxamidobenzothiazoles as potent Lck inhibitors” (Bioorg Med Chem Lett, 2008).

Legend:
Format in all cases: functional, cell-based
[1] = system: BaF3; assay: Antiproliferative activity against InsR transformed mouse BaF3 cells
Procedure, shortened: (§1)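 BaF3 cells transformed with the named kinase, 25,000 cells per well, exposed to serial inhibitor dilutions or DMSO for 48 h. Luciferase expression, read by Bright-Glo luminescence, served as the measure of proliferation/survival.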

[2] = system: BaF3; assay: Antiproliferative activity against Lyn transformed mouse BaF3 cells; procedure, shortened: as §1
[3] = system: BaF3; assay: Antiproliferative activity against Src transformed mouse BaF3 cells; procedure, shortened: as §1
[4] = system: BaF3; assay: Antiproliferative activity against Sky transformed mouse BaF3 cells; procedure, shortened: as §1
[5] = system: BaF3; assay: Antiproliferative activity against JAK3 transformed mouse BaF3 cells; procedure, shortened: as §1
[6] = system: BaF3; assay: Antiproliferative activity against KDR transformed mouse BaF3 cells; procedure, shortened: as §1
[7] = system: BaF3; assay: Antiproliferative activity against Alk transformed mouse BaF3 cells; procedure, shortened: as §1
[8] = system: BaF3; assay: Antiproliferative activity against FGFR3 transformed mouse BaF3 cells; procedure, shortened: as §1
[9] = system: BaF3; assay: Antiproliferative activity against FLT3 transformed mouse BaF3 cells; procedure, shortened: as §1
[10] = system: BaF3; assay: Antiproliferative activity against Lck transformed mouse BaF3 cells after 48 hrs by luciferase assay; conditions: BaF3, 48 h; procedure, shortened: as §1
[11] = system: Jurkat; assay: Inhibition of phorbol myristate acetate and ionomycin induced IL2 promoter activity in human Jurkat cells after 5 hrs
Procedure, shortened: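 Jurkat IL-2 promoter-luciferase cells, 50,000 per well, stimulated with PMA plus ionomycin, added as an equal volume of solution containing PMA at 40 ng/mL (concentration before mixing). IL-2 promoter activity read as luciferase signal by Bright-Glo.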

[12] = system: Jurkat; assay: Inhibition of ant-CD3+CD28 antibodies induced IL2 promoter activity in human Jurkat cells after 5 hrs
Procedure, shortened: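 Wells coated with anti-mouse IgG in sodium bicarbonate buffer, then loaded with OKT3 (mouse anti-human CD3) and mouse anti-human CD28 antibodies, then washed. Jurkat cells carrying IL-2 promoter-driven luciferase, 100,000 per well, incubated 5 h on the bound antibodies. Luciferase read-out by Bright-Glo.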

| Compound | IC50 [10] | further results |
| --- | --- | --- |
| Cc1ccc(NC(=O)c2cccc(C(F)(F)F)c2)cc1NC(=O)c1ccc2nc(NC(=O)OC(C)C)sc2c1 | 30 nM | IC50 [1]: 13500 nM; IC50 [2]: 268 nM; IC50 [3]: 517 nM; IC50 [4]: 2440 nM; IC50 [5]: > 10000 nM; IC50 [6]: 3280 nM; IC50 [7]: 6110 nM; IC50 [8]: 12600 nM; IC50 [9]: > 10000 nM |
| Cc1ccc(NC(=O)c2cccc(C(F)(F)F)c2)cc1NC(=O)c1ccc2nc(NC(=O)NC3CCCC3)sc2c1 | 16 nM | IC50 [11]: 812 nM; IC50 [12]: 62 nM |
| Cc1ccc(NC(=O)c2cccc(C(F)(F)F)c2)cc1NC(=O)c1ccc2nc(N(C)C(=O)OC(C)(C)C)sc2c1 | 955 nM |  |
| Cc1ccc(NC(=O)c2cccc(C(F)(F)F)c2)cc1NC(=O)c1ccc2nc(NCCCN3CCOCC3)sc2c1 | 78 nM |  |
| Cc1ccc(NC(=O)c2cccc(C(F)(F)F)c2)cc1NC(=O)c1ccc2nc(N)sc2c1 | 170 nM |  |
| Cc1ccc(NC(=O)c2cccc(C(F)(F)F)c2)cc1NC(=O)c1ccc2nc(NC(=O)Oc3ccccc3)sc2c1 | 112 nM |  |
| Cc1cc(C)nc(Nc2nc3ccc(C(=O)Nc4cc(NC(=O)c5cccc(C(F)(F)F)c5)ccc4C)cc3s2)n1 | 53 nM |  |
| Cc1ccc(NC(=O)c2cccc(C(F)(F)F)c2)cc1NC(=O)c1ccc2nc(NCCN3CCN(C)CC3)sc2c1 | 58 nM |  |
| Cc1ccc(NC(=O)c2cccc(C(F)(F)F)c2)cc1NC(=O)c1ccc2nc(NC(=O)OC(C)(C)C)sc2c1 | 36 nM |  |
| CCNC(=O)Nc1nc2ccc(C(=O)Nc3cc(NC(=O)c4ccc(C(C)(C)C)s4)ccc3C)cc2s1 | 12 nM |  |
| Cc1cc(Nc2nc3ccc(C(=O)Nc4cc(NC(=O)c5cccc(C(F)(F)F)c5)ccc4C)cc3s2)no1 | 8 nM |  |
| COCCOC(=O)Nc1nc2ccc(C(=O)Nc3cc(NC(=O)c4cccc(C(F)(F)F)c4)ccc3C)cc2s1 | 8 nM | IC50 [11]: 438 nM; IC50 [12]: 12 nM |
| CCNC(=O)Nc1nc2ccc(C(=O)Nc3cc(NC(=O)c4ccnc(C(C)(C)C)c4)ccc3C)cc2s1 | 9 nM |  |
| Cc1ccc(NC(=O)c2cccc(C(F)(F)F)c2)cc1NC(=O)c1ccc2nc(Nc3cnccn3)sc2c1 | 4 nM |  |
| Cc1ccc(NC(=O)c2cccc(C(F)(F)F)c2)cc1NC(=O)c1ccc2nc(NC(=O)Nc3ccccc3)sc2c1 | 94 nM |  |
| Cc1cc(Br)c(NC(=O)c2cccc(C(F)(F)F)c2)cc1NC(=O)c1ccc2nc(NCCN3CCOCC3)sc2c1 | 2100 nM |  |
| Cc1cc(Nc2nc3ccc(C(=O)Nc4cc(NC(=O)c5cccc(C(F)(F)F)c5)ccc4C)cc3s2)nc(C)n1 | 0.6 nM |  |
| Cc1ccc(NC(=O)c2cccc(C(F)(F)F)c2)cc1NC(=O)c1ccc2nc(NCCCN(C)C)sc2c1 | 81 nM |  |
| CCNC(=O)Nc1nc2ccc(C(=O)Nc3cc(NC(=O)c4cc(-n5cnc(C)c5)cc(C(F)(F)F)c4)ccc3C)cc2s1 | 15 nM |  |
| COc1ccc(OC(=O)Nc2nc3ccc(C(=O)Nc4cc(NC(=O)c5cccc(C(F)(F)F)c5)ccc4C)cc3s2)cc1 | 131 nM |  |
| CCNC(=O)Nc1nc2ccc(C(=O)Nc3cc(NC(=O)c4cc(N5CCN(C)CC5)cc(C(F)(F)F)c4)ccc3C)cc2s1 | 19 nM |  |
| Cc1ccnc(Nc2nc3ccc(C(=O)Nc4cc(NC(=O)c5cccc(C(F)(F)F)c5)ccc4C)cc3s2)c1 | 16 nM |  |
| Cc1ccc(NC(=O)c2cccc(C(F)(F)F)c2)cc1NC(=O)c1ccc2nc(NC(=O)Nc3cccnc3)sc2c1 | 125 nM |  |

Now from value to molecule, other results behind:

| IC50 [10] | Compound | further results |
| --- | --- | --- |
| 118 nM | CCNC(=O)Nc1nc2ccc(C(=O)Nc3cc(C(=O)Nc4cccc(C(F)(F)F)c4)ccc3C)cc2s1 |  |
| 30 nM | COC(=O)Nc1nc2ccc(C(=O)Nc3cc(NC(=O)c4cccc(C(F)(F)F)c4)ccc3C)cc2s1 | IC50 [11]: 851 nM; IC50 [12]: 36 nM |
| 112 nM | CCNC(=O)Nc1nc2ccc(C(=O)Nc3cc(NC(=O)c4cccc(C)c4)ccc3C)cc2s1 |  |
| 21 nM | CNC(=O)Nc1nc2ccc(C(=O)Nc3cc(NC(=O)c4cccc(C(F)(F)F)c4)ccc3C)cc2s1 | IC50 [1]: 1280 nM; IC50 [2]: 94 nM; IC50 [3]: 301 nM; IC50 [4]: 1100 nM; IC50 [5]: 5010 nM; IC50 [6]: 1610 nM; IC50 [7]: 1630 nM; IC50 [8]: 1980 nM; IC50 [9]: 3140 nM |
| 139 nM | Cc1ccc(C(=O)Nc2cccc(C(F)(F)F)c2)cc1NC(=O)c1ccc2nc(NC(=O)NC3CCCC3)sc2c1 |  |
| 158 nM | CCNC(=O)Nc1nc2ccc(C(=O)Nc3cc(NC(=O)c4cccc(OC)c4)ccc3C)cc2s1 |  |
| > 10000 nM | CCNC(=O)N(C)c1nc2ccc(C(=O)Nc3cc(NC(=O)c4cccc(C(F)(F)F)c4)ccc3C)cc2s1 |  |
| 50 nM | CCNC(=O)Nc1nc2ccc(C(=O)Nc3cc(NC(=O)c4ccc(Cl)c(C(F)(F)F)c4)ccc3C)cc2s1 |  |
| 16 nM | CCNC(=O)Nc1nc2ccc(C(=O)Nc3cc(NC(=O)c4cccc(C(F)(F)F)c4)ccc3C)cc2s1 | IC50 [11]: 373 nM; IC50 [12]: 44 nM |
| 7 nM | CCNC(=O)Nc1nc2ccc(C(=O)Nc3cc(NC(=O)c4cc(F)cc(C(F)(F)F)c4)ccc3C)cc2s1 |  |
| 104 nM | CCNC(=O)Nc1nc2ccc(C(=O)Nc3cc(NC(=O)c4cccc(Cl)c4)ccc3C)cc2s1 |  |
